Data reported in ChEMBL document CHEMBL4024777, “Discovery of LY3104607: A Potent and Selective G Protein-Coupled Receptor 40 (GPR40) Agonist with Optimized Pharmacokinetic Properties to Support Once Daily Oral Treatment in Patients with Type 2 Diabetes Mellitus” (J Med Chem, 2018).
In brackets after ≈: the same amount, converted by molar mass. Activity calls are given as the source filed them. The calls are words filed in the database; no cut-off is given here.

Columns and labels:
[1] = target: T1, Free fatty acid receptor 1 (Homo sapiens, UniProt O14842); assay: Agonist activity at human GPR40 receptor expressed in HEK293 cells assessed as increase in intracellular calcium flux after 2.5 hrs measured over 3 mins by calcium 4 dye-based FLIPR assay; type: functional, cell-based
T1 sequence (O14842 whole entry): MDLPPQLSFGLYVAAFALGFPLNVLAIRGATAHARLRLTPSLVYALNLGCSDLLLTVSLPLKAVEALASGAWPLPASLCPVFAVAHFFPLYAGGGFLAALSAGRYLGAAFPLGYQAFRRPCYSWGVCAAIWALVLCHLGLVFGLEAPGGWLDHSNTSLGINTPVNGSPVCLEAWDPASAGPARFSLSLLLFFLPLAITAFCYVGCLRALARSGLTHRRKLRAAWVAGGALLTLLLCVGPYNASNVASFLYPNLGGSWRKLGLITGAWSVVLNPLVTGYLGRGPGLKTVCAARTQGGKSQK
How it was run: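 Calcium flux was read by FLIPR in cells carrying recombinant human GPR40. Percent stimulation is relative to the response to 100 µM linoleic acid. EC50 is reported with SEM and n.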

[2] = Clearance in type 2 diabetes patient; type: ADME; conditions: human, in vivo
[3] = Volume of distribution in type 2 diabetes patient; type: ADME; conditions: human, in vivo
[4] = Metabolic stability in rat microsomes assessed as compound metabolized after 30 mins; type: ADME, Microsome; conditions: read-out: Drug metabolism
How it was run: (§1)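 Compound incubated 30 min with liver microsomes from mouse, rat, dog or human. Percent of compound metabolized recorded, as mean (SEM, n).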

[5] = Drug metabolism in rat hepatocytes assessed as glucuronidation; type: ADME, cell-based, Hepatocyte
[6] = target: T1, Free fatty acid receptor 1; assay: Competitive displacement of [3H]-TAK-875 from full length human recombinant GPR40 expressed in HEK293 cell membranes after 2 hrs by scintillation counting
How it was run: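 Binding was measured as competitive inhibition of [3H]-TAK875 (fasiglifam) binding to membranes from cells overexpressing recombinant human GPR40. Ki is reported with SEM and n.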

[7] = Intrinsic clearance in human microsomes; type: ADME, Microsome
[8] = Drug metabolism in mouse hepatocytes assessed as glucuronidation; type: ADME, cell-based, Hepatocyte
[9] = Intrinsic clearance in human hepatocytes; type: ADME, cell-based, Hepatocyte
[10] = Drug metabolism in mouse hepatocytes assessed as desmethylation; type: ADME, cell-based, Hepatocyte
[11] = target: T1, Free fatty acid receptor 1; assay: Agonist activity at human GPR40 receptor expressed in HEK293 cells assessed as increase in intracellular calcium flux after 2.5 hrs measured over 3 mins by calcium 4 dye-based FLIPR assay relative to linoleic acid; type: functional, cell-based
How it was run: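 Human GPR40 calcium flux was read on FLIPR. Percent stimulation is expressed against the response to 100 uM linoleic acid.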

[12] = Metabolic stability in dog microsomes assessed as compound metabolized after 30 mins; type: ADME, Canis lupus familiaris, Microsome; conditions: read-out: Drug metabolism; how it was run: as §1
[13] = Aqueous solubility of the compound at pH 7.4; type: physicochemical
How it was run: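 Solubility was measured by DMSO/aqueous precipitation at pH 7.4 and reported as the last soluble concentration.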

[14] = Dissociation constant, pKa of the compound; type: physicochemical
[15] = Drug metabolism in rat hepatocytes assessed as desmethylation; type: ADME, cell-based, Hepatocyte
[16] = test system: Rattus norvegicus; assay: Antidiabetic activity in po dosed Zucker fa/fa rat assessed as reduction in blood glucose AUC administered daily for 21 days followed by OGTT at 1 hr after compound dosing and measured 60 mins post glucose challenge by oral glucose tolerance test; type: functional
[17] = Drug metabolism in dog hepatocytes assessed as desmethylation; type: ADME, cell-based, Canis lupus familiaris, Hepatocyte
[18] = Drug metabolism in dog hepatocytes assessed as glucuronidation; type: ADME, cell-based, Canis lupus familiaris, Hepatocyte
[19] = Drug metabolism in dog hepatocytes assessed as oxidation; type: ADME, cell-based, Canis lupus familiaris, Hepatocyte
[20] = Drug metabolism in dog hepatocytes assessed as N-dealkylation; type: ADME, cell-based, Canis lupus familiaris, Hepatocyte
[21] = Drug metabolism in rat hepatocytes assessed as oxidation; type: ADME, cell-based, Hepatocyte
[22] = Drug metabolism in rat hepatocytes assessed as N-dealkylation; type: ADME, cell-based, Hepatocyte
[23] = Drug metabolism in mouse hepatocytes assessed as N-dealkylation; type: ADME, cell-based, Hepatocyte
[24] = Metabolic stability in mouse microsomes assessed as compound metabolized after 30 mins; type: ADME, Microsome; conditions: read-out: Drug metabolism; how it was run: as §1
[25] = Lipophilicity, log P of the compound; type: physicochemical; conditions: octanol/water
[26] = Metabolic stability in human microsomes assessed as compound metabolized after 30 mins; type: ADME, Microsome; conditions: read-out: Drug metabolism; how it was run: as §1
[27] = Drug metabolism in mouse hepatocytes assessed as oxidation; type: ADME, cell-based, Hepatocyte
[28] = Drug metabolism in rat hepatocytes assessed as O-dealkylation; type: ADME, cell-based, Hepatocyte
[29] = Drug metabolism in dog hepatocytes assessed as O-dealkylation; type: ADME, cell-based, Canis lupus familiaris, Hepatocyte
[30] = test system: Rattus norvegicus; assay: Antidiabetic activity in Zucker fa/fa rat assessed as reduction in blood glucose AUC at 1 mg/kg, po administered for 1 day followed by OGTT at 1 hr after compound dosing and measured 60 mins post glucose challenge by oral glucose tolerance test; type: functional, organism-based
[31] = Drug metabolism in mouse hepatocytes assessed as O-dealkylation; type: ADME, cell-based, Hepatocyte

EC50 [1] [nM] | clearance [2] [mL/min] | Vd [3] [L] | metabolised at 0.5 h [4] [%] | Drug metabolism [5] | Ki [6] [nM] | K [7] [h⁻¹] | Drug metabolism [8] | K [9] [h⁻¹] | %max [11] [%] | metabolised at 0.5 h [12] [%] | solubility [13] [µM] | pKa [14] | Drug metabolism [18] | Drug metabolism [19] | Drug metabolism [21] | Drug metabolism [27] | SMILES | ED90 [16] [mg/kg] | further results
3 | 183 to 233 | 244 to 358 | 62 | Metabolite_Detected | 27 | 0.0048 | Metabolite_Detected | 0.17 | 51 | 18 | > 100 | 3.4 to 6 | Metabolite_Detected | – | – | – | CC#C[C@@H](CC(=O)O)c1ccc(OCc2ccc(CN3CCCc4cccc(OC)c43)s2)cc1 | 3.3 | Drug metabolism [10]: Metabolite_Detected; Drug metabolism [15]: Metabolite_Detected; Drug metabolism [17]: Metabolite_Detected
8 | 517 to 717 | 443 to 885 | 98 | Metabolite_Detected | 8.2 | 0.109 | Metabolite_Detected | 0.23 | 50 | 93 | 70 to 89 (≈ 34 to 43.2 µg/mL) | 3.4 to 7.9 | Metabolite_Detected | Metabolite_Detected | Metabolite_Detected | Metabolite_Detected | CC#C[C@@H](CC(=O)O)c1ccc(OCc2ccc(N3CCC4(CCc5ccccc54)CC3)s2)cc1 | 14.2 | Drug metabolism [20]: Metabolite_Detected; Drug metabolism [22]: Metabolite_Detected; Drug metabolism [23]: Metabolite_Detected; metabolised at 0.5 h [24]: 98%; logP [25]: 5; metabolised at 0.5 h [26]: 44%
– | 183 | 111 | 64 | Metabolite_Detected | – | 0.033 | Metabolite_Detected | – | 62 | 65 | 61 to 80 (≈ 30 to 39.3 µg/mL) | 4.1 to 8.1 | Metabolite_Detected | Metabolite_Detected | Metabolite_Detected | Metabolite_Detected | CC#C[C@@H](CC(=O)O)c1ccc(OCc2ccc(CN3CCC4(C=Cc5ccccc54)CC3)cc2)cc1 [LY2881835] | 1 | Drug metabolism [28]: Metabolite_Detected; Drug metabolism [29]: Metabolite_Detected; Activity [30]: Active; Drug metabolism [31]: Metabolite_Detected
